Records with an inconclusive call do not appear.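 The calls were made as follows, unless noted: active = inhibition over a set limit, the all-compound mean plus 3 SD, in both replicate runs; inconclusive = over that limit in just one replicate run; inactive = at or under that limit in both runs.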
What was measured:
[1] = S. cerevisiae growth inhibition in permissive medium (OD615), pilot counter-assay for S. cerevisiae lifespan shortening project, permissive growth control (AID 705;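 active = growth inhibition above 25% in both replicates, a cutoff set 3 SD above the mean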); conditions: OD615, 24 h, at 10 µM, stronger effect = higher value
How it was run: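 System: Engineered DeaD yeast | Buffer or medium: SC raffinose/galactose permissive medium | Doses: 10 µM single dose, 0.25% DMSO | Times: 24 h exposure, 30 °C | Measured by: OD615 turbidity read | Read-out: Yeast growth inhibition indicated by reduced 24 h OD615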

[2] = S. cerevisiae growth inhibition in restrictive medium, OD615, pilot screen, restrictive growth control, yeast lifespan reduction project (AID 706;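 active = growth inhibition above a set limit, 3 SD over mean compound inhibition, in both replicates, cut at about 43% in these data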;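 also: modified DeaD lifespan yeast strain shifted to restrictive glucose medium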); conditions: OD615, 48 h, at 10 µM, stronger effect = higher value
How it was run: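 Assay system: engineered S. cerevisiae DeaD strain; Buffer or medium: CSMM-D glucose medium; Dosing: 10 µM compound, 0.25% DMSO; Times: cell pre-growth 4 h, compound exposure 48 h, 30 °C; Detection: absorbance (optical density) measured at 615 nm.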

[3] = doxorubicin toxicity protection in MRP-1 cells – H69AR cells, CellTiter-Glo, duplicate, MRP-1 activator project, pilot screen (AID 807;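 active = viability increase at or above a cutoff of the median across tested compounds plus 3 SD, cut at about 8.5% in these data, passing the limit was not always enough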;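 also: compound pretreatment 18-22 h then 72 h combined with doxorubicin; 0% = doxorubicin alone and 100% = vehicle without doxorubicin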); conditions: H69AR viability with doxorubicin, CellTiter-Glo luminescence; at 10 µM; stronger effect = higher value
[4] = viability of HCT116 without oncogenic beta-catenin – human colon tumor cells, pilot screen (AID 823;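 active = cell viability at or below a set limit in both duplicate runs, the limit being the all-compound median minus 4 SD, cut at about 23% in these data, passing the limit was not always enough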;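 also: 0% = wells killed by 20 µM Hyamine and 100% = untreated DMSO cell wells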); conditions: HCT116 beta-catenin knockout viability, CellTiter-Glo, 60 h; at 10 µM; stronger effect = lower value
[5] = viability of PTEN-null HCT116 cells – cell-based, HCT116 clonal line, CellTiter-Glo, pilot screen (AID 824;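 active = viability at or below 27.92% in each of two runs, the all-compound median minus 4 SD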;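 also: 0% = 20 µM Hyamine control and 100% = vehicle cell control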); conditions: HCT116 PTEN-deleted viability, 60 h, at 10 µM, stronger effect = lower value
[6] = RAM pathway blockade in budding yeast – dse1pr::URA3 reporter, 5-FOA selection, pilot screen (AID 869);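 also: 0% = DMSO wells with no growth and 100% = 10 µM 1-NA-PP1 with full growth; RAM network block rescues cells from 5-FOA so hits raise OD615 growth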; conditions: S. cerevisiae dse1pr::URA3 5-FOA growth, OD615, 2 d; at 10 µM; stronger effect = higher value; strain carries analog-sensitive mutant Cbk1 kinase
[7] = RAM signaling pathway blockade in yeast – S. cerevisiae, Pdr1DBD-CYC8 efflux-inhibited sensitized strain, primary screen (AID 1298;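 active = RAM network inhibition above 8.4% in each of two replicates, 3 SD over the compound average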;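 also: 0% = DMSO untreated cells without growth and 100% = 10 µM 1-NA-PP1 full growth; higher means more yeast growth rescued from 5-FOA killing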); conditions: S. cerevisiae cbk1-as DSE1-URA3 strain, 5-FOA growth OD615, 2 d; at 50 µM; stronger effect = higher value

Cc1cc(C)cc(OCC(O)CN2C(=O)NC(C)(C)C2=O)c1 (stereo not drawn)
inactive: growth inhibition [1] 2.01% | growth inhibition [2] 2.59% | viability increase [3] 0.13% | viability [4] 108% | viability [5] 103% | inhibition [6] -0.255% | RAM network inhibition [7] 2.26%

CCc1c(C)sc(NC(=O)c2cc(C)no2)c1C#N
inactive: growth inhibition [1] 1.33% | growth inhibition [2] 8.59% | viability increase [3] -0.5% | viability [4] 99% | viability [5] 93.4% | inhibition [6] 1.31% | RAM network inhibition [7] 6.13%

CCCC(=O)C1=C(SCC)CC(C)(C)C(C(=O)OC)C1=O (stereo not drawn)
inactive: growth inhibition [1] -14.4% | growth inhibition [2] -21.5% | viability increase [3] -2.57% | viability [4] 86.5% | viability [5] 91.8% | inhibition [6] -0.035% | RAM network inhibition [7] 3.4%

O=C(NCCCNCc1ccccc1)c1ccc(/C=N/O)nc1
inactive: growth inhibition [1] -8.54% | growth inhibition [2] -12.5% | viability increase [3] -1.94% | viability [4] 93.2% | viability [5] 97.9% | inhibition [6] 1.73% | RAM network inhibition [7] 3.09%

CCOC(=O)c1sc(NC(=O)C2CCCO2)c(C(=O)OCC)c1C (stereo not drawn)
inactive: growth inhibition [1] -9.48% | growth inhibition [2] -8.48% | viability increase [3] -2.56% | viability [4] 102% | viability [5] 93% | inhibition [6] 1.31% | RAM network inhibition [7] 2.09%

Cn1c(=O)c2c(SCC(=O)N3CCN(c4ccccc4)CC3)nc(C3CC3)nc2n(C)c1=O
inactive: growth inhibition [1] 10.6% | growth inhibition [2] -3.49% | viability increase [3] -2.93% | viability [4] 82.5% | viability [5] 79.8% | inhibition [6] 3.71% | RAM network inhibition [7] 6.69%

COCCNC(=O)C1c2cc(OC)c(OC)cc2C(=O)N(C)C1c1cccnc1 (stereo not drawn)
inactive: growth inhibition [1] -5.99% | growth inhibition [2] -8.46% | viability increase [3] 0.41% | viability [4] 91.3% | viability [5] 92% | inhibition [6] -0.34% | RAM network inhibition [7] 5.06%

O=C(c1ccc(CS(=O)(=O)c2ccc(Br)cc2)o1)N1CCCCCC1
inactive: growth inhibition [1] -9.29% | growth inhibition [2] -18.8% | viability increase [3] -2.25% | viability [4] 87.9% | viability [5] 92.2% | inhibition [6] 0.185% | RAM network inhibition [7] 9.94%

COc1ccc(N2CC(C(=O)Nc3ccc(S(=O)(=O)Nc4nc(C)cc(C)n4)cc3)CC2=O)cc1 (stereo not drawn)
inactive: growth inhibition [1] -8.26% | growth inhibition [2] -7.87% | viability increase [3] -1.39% | viability [4] 100% | viability [5] 91.4% | inhibition [6] 1% | RAM network inhibition [7] 2.5%

CCOc1ccc(-c2cc(NC(=O)Cn3ncc4c3-c3ccccc3OC4)on2)cc1OCC
inactive: growth inhibition [1] -7.96% | growth inhibition [2] -3.25% | viability increase [3] 1.4% | viability [4] 98.8% | viability [5] 91.2% | inhibition [6] 1.22% | RAM network inhibition [7] -0.17%

CCN1CCN(Cc2ccc(NC(=O)CC3Oc4ccc(C)cc4NC3=O)cc2)CC1 (stereo not drawn)
inactive: growth inhibition [1] -3.29% | growth inhibition [2] 1.68% | viability increase [3] -0.91% | viability [4] 93% | viability [5] 101% | inhibition [6] 0.29% | RAM network inhibition [7] 2.33%

COc1ccc(N2CCN(C(=O)c3sc4nc(-c5ccc(F)cc5)cn4c3C)CC2)cc1
inactive: growth inhibition [1] -10.6% | growth inhibition [2] -19.7% | viability increase [3] -4.7% | viability [4] 102% | viability [5] 95.6% | inhibition [6] 2.24% | RAM network inhibition [7] 3.45%

O=C(Cn1cc2c(n1)CCCC2)NCCCN1CCN(Cc2ccccc2)CC1
inactive: growth inhibition [1] -1.54% | growth inhibition [2] -1.17% | viability increase [3] -2.71% | viability [4] 91.5% | viability [5] 93.2% | inhibition [6] 0.61% | RAM network inhibition [7] -0.1%

Cc1ccccc1-n1c(SC/C(O)=C(\C#N)c2nc3ccccc3[nH]2)nnc1-c1ccncc1
inactive: growth inhibition [1] 2.37% | growth inhibition [2] 19.1% | viability increase [3] -3.4% | viability [4] 93.5% | viability [5] 81.7% | inhibition [6] 2.92% | RAM network inhibition [7] 2.28%

Nn1c(SCc2ccccc2)nnc1-c1ccco1
inactive: growth inhibition [1] -8.86% | growth inhibition [2] 3.38% | viability increase [3] -3.7% | viability [4] 99.2% | viability [5] 93% | inhibition [6] 0.67% | RAM network inhibition [7] -1.12%

COc1cccc(C(=O)NC2CC3CCCC(C2)N3CC(=O)Nc2ccc(N(C)C)cc2)c1 (stereo not drawn)
inactive: growth inhibition [1] -14.1% | growth inhibition [2] -14.7% | viability increase [3] -0.9% | viability [4] 85.4% | viability [5] 87.8% | inhibition [6] 0.955% | RAM network inhibition [7] 1.97%

CCCCCn1c(SCC(=O)OC)nc2c1c(=O)[nH]c(=O)n2C
inactive: growth inhibition [1] -16.6% | growth inhibition [2] -10.6% | viability increase [3] -0.86% | viability [4] 103% | viability [5] 102% | inhibition [6] 1.29% | RAM network inhibition [7] 0.79%

CCOC(=O)N1CCC(N2C(=O)c3cc(C(=O)NC4CCCCC4)ccc3C2O)CC1 (stereo not drawn)
inactive: growth inhibition [1] -2.13% | growth inhibition [2] -0.895% | viability increase [3] -3.03% | viability [4] 94.5% | viability [5] 88.1% | inhibition [6] 0.045% | RAM network inhibition [7] 3.81%

CCSc1nc2c(c(=O)[nH]1)C(C(C)C)C(C#N)=C(N)O2 (stereo not drawn)
inactive: growth inhibition [1] -20.5% | growth inhibition [2] -13% | viability increase [3] -2.8% | viability [4] 106% | viability [5] 98.9% | inhibition [6] 0.63% | RAM network inhibition [7] 2.73%

CCCCOc1ccccc1C1C(C(=O)OC)=CN(CC)C=C1C(=O)OC
inactive: growth inhibition [1] -6.49% | growth inhibition [2] 0.595% | viability increase [3] -5.35% | viability [4] 73.8% | viability [5] 70.9% | inhibition [6] 3.23% | RAM network inhibition [7] 6.73%

CCOC(=O)C1=C(C)NC(=O)NC1c1c(O)ccc2ccccc12 (stereo not drawn)
inactive: growth inhibition [1] -11.6% | growth inhibition [2] -12.7% | viability increase [3] -3.39% | viability [4] 97.6% | viability [5] 95.4% | inhibition [6] 0.77% | RAM network inhibition [7] 2.29%

CCOC(=O)c1c(NC(=O)c2cccs2)sc2c1CCCC2
inactive: growth inhibition [1] -6.96% | growth inhibition [2] -21.1% | viability increase [3] -4.82% | viability [4] 101% | viability [5] 83.5% | inhibition [6] 3.56% | RAM network inhibition [7] 8%

O=C1CN(C(=O)COC(=O)C2CC(=O)N(Cc3ccco3)C2)c2ccccc2N1 (stereo not drawn)
inactive: growth inhibition [1] -12% | growth inhibition [2] -16.7% | viability increase [3] -2.08% | viability [4] 102% | viability [5] 104% | inhibition [6] 1.06% | RAM network inhibition [7] 4.09%

CCCC12CN3CC(CCC)(CN(C1)C3C(O)C(O)C(O)CO)C2=O (stereo not drawn)
inactive: growth inhibition [1] 4.31% | growth inhibition [2] 7.78% | viability increase [3] 0.62% | viability [4] 99.7% | viability [5] 100% | inhibition [6] 1.27% | RAM network inhibition [7] 3.47%

— PubChem BioAssay
